Measured values from the array DNA melting data of Ke et al. (doi:10.1101/2024.01.08.574731).

Columns and labels:
[1] = folding enthalpy; higher = less favourable; fluorescence melt of hairpins on a sequencing array, two-state fit; settings: sodium 0.088 M
Outline: (§1)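 Folding enthalpy and melting temperature come from bootstrapped two-state fits to Cy3 fluorescence of library hairpins carrying annealed Cy3 and quencher oligos on a sequenced MiSeq flow cell. Imaging was done in 50 mM Na-HEPES pH 8.0, 25 mM NaCl, stepping by 2.5 °C up to 60 °C, and signals were normalised to pre-quench Cy3 and to control constructs. Results of four replicates were combined by inverse variance, and fitted temperatures were raised by 9.35 °C to match UV melts.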

[2] = melting temperature; fluorescence melt of hairpins on a sequencing array, two-state fit, raised by 9.35 °C to match UV melts; settings: sodium 0.088 M
Outline: as §1

Sequence | folding enthalpy [1] [kcal/mol] | Tm [2] [°C]
GATCCATCCTGGATC ((((((...)))))) | -43 | 52.7
GCTGAGCGAAAGCTGTGC ((..(((....)))..)) | -17.8 | 45.5
GTCTGAGGAAACTCAGGC (.(((((....))))).) | -32.2 | 49.5
GGTGCGGGAAACCGCATC (.(((((....))))).) | -15.7 | 60.4
GTCGCCGAAAGGCTCGAC ((((((....)))..))) | -13.2 | 39.1
GTTACCCGAAAGGGAAAC (((.(((....))).))) | -21.6 | 48.6
GGGCCTACGAAAGTACCC (((..(((....)))))) | -9.06 | 34.7
CGATATCGGAAACGATCG (((..(((....)))))) | -16.8 | 35.3
CGATCGGAAACGATCTCG ((((((....)))..))) | -12.1 | 36.9
GGTTCGGGAAACCGAATC (.(((((....))))).) | -27.1 | 50.6
GACTTCACGAAAGTGGTC (((..(((....)))))) | -12.1 | 31.4
GCGTCGTGACGC ((((....)))) | -22.7 | 68.4
GTACGGGGAAACTCGTAC (((((.(....).))))) | -35.4 | 50.7
GATCTGGAGACAGATC ((((((....)))))) | -33.9 | 52
GAGTGTGGAAACACACTC (((((((....))))))) | -36.1 | 66
GGCAGTGGAAACATTGCC ((((.((....)).)))) | -41.3 | 52.2
GCTGATCCGAAAGGAAGC (((..(((....)))))) | -18 | 39
GCCGACGAAAGTCAGGGC ((((((....)))..))) | -36.8 | 55.1
GCTCTCGAAAGAGGAGC ((((((....))).))) | -29.2 | 50.6
GATCCCACTGGGGATC ((((((....)))))) | -30.7 | 62.4
GGCTGATCGAAAGATGCC (((..(((....)))))) | -22.6 | 43.9
GCACCGCGAAAGCGTGC (((.(((....)))))) | -19 | 63.8
GAGTACCGAAAGGTTCTC (((.(((....))).))) | -30.7 | 47.9

Sequence | folding enthalpy [1] [kcal/mol] | Tm [2] [°C]
GATCTGGAGTCAGATC ((((((....)))))) | -48.3 | 48.1
GTGTTGCCGAAAGGCCAC (((..(((....)))))) | -10.3 | 57.8
GTTAAAGAAATTTAAC ((((((....)))))) | -14.3 | 29.6
GGTGGCGAAAGCCTACC ((((((....))).))) | -17.1 | 56.2
GAGGAGGCGAAAGCCCTC (((..(((....)))))) | -14.1 | 44.1
GCGACCGAAAGGTATCGC ((((((....)))..))) | -27.7 | 50.5
GTACCCGAAAGGGGTAC ((((((....))).))) | -27.8 | 59.2
GGAGATCCGAAAGGATCC (((..(((....)))))) | -9.31 | 42
GGGTCGCGAAAGCGCCCC (((.(((....))).))) | -18.6 | 66.8
CGCGGAAAGGTCCGCG ((((((....)))))) | -45.8 | 61.9
GCTACCGAAAGGTTGAGC ((((((....)))..))) | -18.2 | 38.8
ATATGGAAACATAT (((((....))))) | -11.4 | 27.6
GATCCCACGAGGGATC ((((((....)))))) | -34.5 | 63.5
GCGTGACCGAAAGGTCGC (((..(((....)))))) | -10.1 | 51.6
GATCTGCCCTCAGATC ((((((....)))))) | -42.5 | 49.8
GCTCAGCGAAAGCAGAGC ((((.((....)).)))) | -36.3 | 67.3
GAGTTTACGAAAGTACTC (((..(((....)))))) | -12.6 | 30
GGAACCGAAAGGTCATCC ((((((....)))..))) | -10.8 | 28.6
GGTTACTCGAAAGAGACC (((..(((....)))))) | -11.8 | 25
GTGAGTGGAAACACTCAC (((((((....))))))) | -44 | 66.2
GGAGTATCGAAAGATTCC (((..(((....)))))) | -13.1 | 26.6
GATCTGCGAAAGCAAATC (((.(((....))).))) | -18.4 | 36.5
GCGCAAGCGAAAGCTCGC (((..(((....)))))) | -12.8 | 45.7
